Test results: ChEMBL document CHEMBL3352313 (J Med Chem, 2014)

Columns and labels:
[1] = molecular target: T1, Muscarinic acetylcholine receptor M2 (Rattus norvegicus, UniProt P10980); assay: Activity at rat muscarinic acetylcholine receptor subtype 2 expressed in CHO cells co-transfected with chimeric Gqi5 by calcium mobilization assay; format: functional, cell-based
T1 sequence (P10980 whole entry): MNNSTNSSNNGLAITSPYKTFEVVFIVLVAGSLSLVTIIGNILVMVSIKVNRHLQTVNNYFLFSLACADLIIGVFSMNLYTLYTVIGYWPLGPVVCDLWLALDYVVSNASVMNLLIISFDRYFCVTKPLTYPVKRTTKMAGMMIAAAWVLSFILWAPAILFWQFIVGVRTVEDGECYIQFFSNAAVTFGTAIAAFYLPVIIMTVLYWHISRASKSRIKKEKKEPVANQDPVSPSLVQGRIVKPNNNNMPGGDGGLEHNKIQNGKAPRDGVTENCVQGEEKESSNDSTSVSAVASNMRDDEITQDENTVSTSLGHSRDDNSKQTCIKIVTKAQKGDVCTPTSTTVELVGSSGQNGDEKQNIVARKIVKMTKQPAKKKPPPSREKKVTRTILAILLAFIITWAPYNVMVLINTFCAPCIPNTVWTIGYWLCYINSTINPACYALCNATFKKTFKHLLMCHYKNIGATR
Method in brief: (§1)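 Muscarinic subtype selectivity by fluorescence calcium mobilization in highly expressing CHO lines with similar receptor levels; Gi/o-coupled M2 and M4 cells co-transfected with chimeric Gqi5 to couple to Ca2+ mobilization. Read-outs are PAM EC50 and ACh max response. Mean ± SEM of at least three independent determinations.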

[2] = molecular target: T2, Muscarinic acetylcholine receptor M1 (Rattus norvegicus, UniProt P08482); assay: Activity at rat muscarinic acetylcholine receptor subtype 1 expressed in CHO cells by calcium mobilization assay; format: functional, cell-based; method in brief: as §1
T2 sequence (P08482 whole entry): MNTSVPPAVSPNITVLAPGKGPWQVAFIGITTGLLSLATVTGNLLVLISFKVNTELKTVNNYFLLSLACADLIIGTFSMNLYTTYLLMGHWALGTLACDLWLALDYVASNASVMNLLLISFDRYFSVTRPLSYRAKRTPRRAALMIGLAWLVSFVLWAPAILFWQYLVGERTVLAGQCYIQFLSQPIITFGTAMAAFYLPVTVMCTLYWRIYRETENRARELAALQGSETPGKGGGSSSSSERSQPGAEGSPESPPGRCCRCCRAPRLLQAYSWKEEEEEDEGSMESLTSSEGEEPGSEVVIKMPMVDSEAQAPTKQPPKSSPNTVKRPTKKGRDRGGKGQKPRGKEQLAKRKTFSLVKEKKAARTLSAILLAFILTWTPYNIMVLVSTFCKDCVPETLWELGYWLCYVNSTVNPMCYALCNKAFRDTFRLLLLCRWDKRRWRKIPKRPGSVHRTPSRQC

[3] = molecular target: T3, Muscarinic acetylcholine receptor M5 (Homo sapiens) (UniProt P08912); assay: Displacement of [3H]NMS from human muscarinic acetylcholine receptor subtype 5 expressed in CHO cell membranes assessed as radioligand binding level by scintillation counting method
T3 sequence (whole entry): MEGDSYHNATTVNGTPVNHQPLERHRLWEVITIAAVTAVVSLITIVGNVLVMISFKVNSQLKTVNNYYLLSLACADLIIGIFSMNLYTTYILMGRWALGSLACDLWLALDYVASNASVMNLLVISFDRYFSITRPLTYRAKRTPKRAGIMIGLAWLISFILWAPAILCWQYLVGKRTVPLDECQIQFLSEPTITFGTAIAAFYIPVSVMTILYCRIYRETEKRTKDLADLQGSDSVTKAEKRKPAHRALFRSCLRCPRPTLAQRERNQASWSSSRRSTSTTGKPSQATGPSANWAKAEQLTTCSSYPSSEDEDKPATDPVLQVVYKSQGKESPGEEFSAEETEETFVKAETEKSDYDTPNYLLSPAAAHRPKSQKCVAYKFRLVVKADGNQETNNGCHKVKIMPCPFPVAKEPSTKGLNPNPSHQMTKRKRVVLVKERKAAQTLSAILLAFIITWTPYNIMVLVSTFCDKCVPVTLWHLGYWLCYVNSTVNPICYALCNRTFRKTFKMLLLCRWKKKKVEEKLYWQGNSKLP

[4] = system: Plasma; assay: Fraction unbound in rat plasma at 5 uM incubated for 4 hrs at 37 degC by equilibrium dialysis based LC/MS/MS analysis; format: ADME, cell-free
Method in brief: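 Fraction unbound measured in rat and human plasma and in rat brain homogenate.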

Question: `CCN(Cc1ccccc1C(F)(F)F)C(=O)C1CCN(S(=O)(=O)c2ccc3[nH]ncc3c2)CC1` was tested. Which EC50 [1] did it give?
Answer: The EC50 was over 30000 nM.

Question: And the EC50 [2]?
Answer: Its EC50 is 2000 nM.

Question: What about the %max [3] of the same compound?
Answer: Its %max is 97.1%.

Question: And the Fu [4]?
Answer: The Fu was 0.014.
